Laboratory results as given in ChEMBL document CHEMBL1124112, “Indoline analogues of idazoxan: potent alpha 2-antagonists and alpha 1-agonists” (J Med Chem, 1988).

Columns and labels:
Rattus norvegicus [1] = assay: In vivo ED40 is the raising diastolic blood pressure by 40 mm Hg in pithed rats. (postjunctional); format: functional; settings: Artery
In short: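 Pithed rats, compound given iv in cumulative doses. ED40 is the dose (μg/kg) raising diastolic blood pressure by 40 mmHg. Separate groups of rats (n = 4-6).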

Rattus norvegicus [2] = assay: In vivo dose required to inhibit vas deferens contraction by 25% after pretreatment with prazosin in pithed rats. (prejunctional); ant- antagonist; format: functional, organism-based; settings: filed as antagonist
In short: (§1)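 Pithed rats pretreated with prazosin (1 mg/kg). Compound given iv in cumulative doses. ED25 is the dose (μg/kg) inhibiting vas deferens contraction by 25%. Separate groups of rats (n = 4-6).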

[3] = tested on: Adrenergic receptor alpha-2 (Rattus norvegicus); assay: Agonism at alpha-2 adrenergic receptor, determined as dose required to produce a two fold shift of the cumulative dose-response curve to UK-14304 on the twitch response in rat vas deferens.
[4] = target: T1, Adrenergic receptor alpha-1 (Rattus norvegicus, UniProt P15823+P23944+P43140); assay: Inhibition of saturable binding of [3H]prazosin to alpha-1 adrenergic receptor site in rat cerebral cortical membranes.; format: cell membranes, Membrane
T1 sequence (P15823 whole entry): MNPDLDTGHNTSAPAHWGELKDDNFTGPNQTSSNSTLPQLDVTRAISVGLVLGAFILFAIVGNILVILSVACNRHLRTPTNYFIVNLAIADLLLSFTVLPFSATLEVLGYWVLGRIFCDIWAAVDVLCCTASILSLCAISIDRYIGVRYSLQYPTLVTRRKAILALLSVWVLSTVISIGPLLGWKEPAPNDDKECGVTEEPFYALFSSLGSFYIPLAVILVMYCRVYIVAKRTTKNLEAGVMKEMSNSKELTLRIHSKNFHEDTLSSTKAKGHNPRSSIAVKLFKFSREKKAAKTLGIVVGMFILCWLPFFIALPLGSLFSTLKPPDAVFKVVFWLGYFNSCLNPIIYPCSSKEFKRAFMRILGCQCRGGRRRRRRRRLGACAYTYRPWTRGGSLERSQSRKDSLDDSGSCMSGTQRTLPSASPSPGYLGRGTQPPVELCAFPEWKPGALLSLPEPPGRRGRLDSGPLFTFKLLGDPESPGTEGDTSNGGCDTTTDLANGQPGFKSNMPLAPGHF
T1 sequence (P23944 whole entry): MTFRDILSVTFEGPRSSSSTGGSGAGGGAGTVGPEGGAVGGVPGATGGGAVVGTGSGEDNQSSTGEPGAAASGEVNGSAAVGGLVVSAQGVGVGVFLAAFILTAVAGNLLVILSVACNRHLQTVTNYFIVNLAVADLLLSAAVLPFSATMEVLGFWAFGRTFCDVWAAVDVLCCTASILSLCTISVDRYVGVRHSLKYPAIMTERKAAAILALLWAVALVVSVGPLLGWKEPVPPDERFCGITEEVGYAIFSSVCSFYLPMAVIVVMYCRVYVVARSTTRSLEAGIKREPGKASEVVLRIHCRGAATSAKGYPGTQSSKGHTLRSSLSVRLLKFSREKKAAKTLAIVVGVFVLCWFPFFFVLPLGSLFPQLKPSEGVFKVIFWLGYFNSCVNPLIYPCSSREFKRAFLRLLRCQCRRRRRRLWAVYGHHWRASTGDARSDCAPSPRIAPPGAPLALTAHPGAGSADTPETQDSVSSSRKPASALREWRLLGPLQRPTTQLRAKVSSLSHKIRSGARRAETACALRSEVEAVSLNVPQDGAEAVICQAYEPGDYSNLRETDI
T1 sequence (P43140 whole entry): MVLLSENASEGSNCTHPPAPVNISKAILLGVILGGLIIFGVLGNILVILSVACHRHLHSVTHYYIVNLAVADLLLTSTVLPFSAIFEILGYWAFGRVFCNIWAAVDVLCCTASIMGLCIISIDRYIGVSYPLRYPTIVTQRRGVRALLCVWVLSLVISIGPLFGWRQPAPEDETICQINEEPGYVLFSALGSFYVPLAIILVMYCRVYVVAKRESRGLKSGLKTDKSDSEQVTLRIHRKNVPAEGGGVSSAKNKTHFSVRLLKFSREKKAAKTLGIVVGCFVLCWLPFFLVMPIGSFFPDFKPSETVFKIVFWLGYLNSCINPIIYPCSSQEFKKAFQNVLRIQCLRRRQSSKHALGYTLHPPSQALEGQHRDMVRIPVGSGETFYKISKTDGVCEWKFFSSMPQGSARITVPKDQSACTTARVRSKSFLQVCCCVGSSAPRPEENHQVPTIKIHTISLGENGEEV

[5] = target: Adrenergic receptor alpha-1 (Rattus norvegicus) (UniProt P15823+P23944+P43140); assay: Agonism at alpha-1 adrenergic receptor, determined as the dose required to produce a two fold shift of the cirazoline on diastolic blood pressure.; format: functional, tissue-based; settings: Artery
Rattus norvegicus [6] = assay: In vivo antagonist dose producing two fold shift of UK-14,304 in pithed rats. (prejunctional)
Rattus norvegicus [7] = assay: In vivo antagonist dose producing two fold shift of cirazoline in pithed rats. (postjunctional);AG- agonist; format: functional, organism-based; settings: filed as agonist
In short: (§2)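 Pithed rats, iv. Antagonist given before a cumulative dose-response curve to cirazoline on diastolic blood pressure. DR2 is the antagonist dose (μg/kg) giving a twofold rightward shift. Separate groups of rats (n = 4-6).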

[8] = target: T2, Adrenergic receptor alpha-2 (Rattus norvegicus, UniProt P22086+P19328+P22909); assay: Inhibition of saturable binding of [3H]idazoxan to alpha2-site in rat cerebral cortical membranes.; format: cell membranes, Membrane
T2 sequence (P22086 whole entry): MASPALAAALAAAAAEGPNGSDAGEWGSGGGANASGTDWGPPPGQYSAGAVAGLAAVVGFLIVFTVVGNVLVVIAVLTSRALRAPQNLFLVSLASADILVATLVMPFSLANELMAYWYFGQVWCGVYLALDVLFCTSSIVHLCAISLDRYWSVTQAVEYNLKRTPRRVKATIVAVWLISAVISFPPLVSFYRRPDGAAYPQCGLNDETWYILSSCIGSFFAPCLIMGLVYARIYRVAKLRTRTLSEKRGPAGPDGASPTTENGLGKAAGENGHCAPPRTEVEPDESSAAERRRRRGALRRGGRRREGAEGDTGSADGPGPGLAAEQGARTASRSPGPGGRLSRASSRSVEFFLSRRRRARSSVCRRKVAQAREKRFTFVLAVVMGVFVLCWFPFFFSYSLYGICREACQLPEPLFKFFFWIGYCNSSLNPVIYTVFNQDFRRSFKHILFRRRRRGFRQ
T2 sequence (P19328 whole entry): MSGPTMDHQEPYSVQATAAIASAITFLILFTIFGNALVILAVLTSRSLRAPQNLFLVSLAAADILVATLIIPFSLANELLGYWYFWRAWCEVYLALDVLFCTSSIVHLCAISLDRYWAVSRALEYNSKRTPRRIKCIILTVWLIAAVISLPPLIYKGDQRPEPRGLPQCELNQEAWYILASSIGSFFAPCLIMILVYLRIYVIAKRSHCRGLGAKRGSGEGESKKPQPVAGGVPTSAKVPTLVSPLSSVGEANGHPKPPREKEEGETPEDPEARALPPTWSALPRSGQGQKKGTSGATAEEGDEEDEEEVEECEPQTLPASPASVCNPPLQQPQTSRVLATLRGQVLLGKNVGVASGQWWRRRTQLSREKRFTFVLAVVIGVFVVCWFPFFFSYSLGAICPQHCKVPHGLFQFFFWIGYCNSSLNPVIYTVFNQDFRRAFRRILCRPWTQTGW
T2 sequence (P22909 whole entry): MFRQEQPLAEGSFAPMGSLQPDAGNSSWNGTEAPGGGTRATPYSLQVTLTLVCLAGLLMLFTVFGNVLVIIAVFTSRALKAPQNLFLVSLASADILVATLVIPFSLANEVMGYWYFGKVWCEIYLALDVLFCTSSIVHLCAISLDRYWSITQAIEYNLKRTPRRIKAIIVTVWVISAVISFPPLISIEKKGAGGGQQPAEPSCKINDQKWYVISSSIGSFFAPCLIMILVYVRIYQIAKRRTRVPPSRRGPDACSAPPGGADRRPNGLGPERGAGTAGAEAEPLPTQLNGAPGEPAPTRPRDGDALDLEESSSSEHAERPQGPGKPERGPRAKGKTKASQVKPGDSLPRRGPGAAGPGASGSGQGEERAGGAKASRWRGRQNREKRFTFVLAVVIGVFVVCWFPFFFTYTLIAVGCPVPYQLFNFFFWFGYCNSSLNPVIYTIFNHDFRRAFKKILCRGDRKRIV

[9] = target: Adrenergic receptor alpha-2 (Rattus norvegicus) (UniProt P22086+P19328+P22909); assay: Antagonism at alpha-2 adrenergic receptor, determined as dose required to produce a two fold shift of the dose-response curve to UK-14304 on the twitch response in rat vas deferens; format: functional, tissue-based
In short: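 Pithed rats, iv. Antagonist given before a cumulative dose-response curve to UK-14,304 on the vas deferens twitch response. DR2 is the antagonist dose (μg/kg) giving a twofold shift of the curve. Separate groups of rats (n = 4-6).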

Rattus norvegicus [10] = assay: In vivo antagonist dose producing two fold shift of cirazoline in pithed rats. […]; format: functional
Rattus norvegicus [11] = assay: In vivo dose required to inhibit vas deferens contraction by 25% after pretreatment with prazosin in pithed rats. (prejunctional); format: functional; in short: as §1
Rattus norvegicus [12] = assay: In vivo antagonist dose producing two fold shift of cirazoline in pithed rats. (postjunctional)
[13] = target: T1, Adrenergic receptor alpha-1; assay: Inhibition of saturable binding of [3H]prazosin to alpha1-site in rat cerebral cortical membranes.; format: cell membranes, Membrane
Rattus norvegicus [14] = assay: In vivo antagonist dose producing two fold shift of cirazoline in pithed rats. (postjunctional); AG- agonist; format: functional, organism-based; settings: filed as agonist; in short: as §2
Rattus norvegicus [15] = assay: In vivo antagonist dose producing two fold shift of cirazoline in pithed rats. (postjunctional); format: functional
In short: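 Pithed rats, separate groups (n = 4-6). Cirazoline cumulative dose-response on diastolic blood pressure (postjunctional α1) was recorded with and without antagonist given iv. The antagonist dose (μg/kg, iv) giving a twofold rightward shift of the cirazoline curve was reported as DR2.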

Structure (SMILES) | ED40 (Rattus norvegicus [1]) [µg/kg] | ED25 (Rattus norvegicus [2]) | Prejunctional agonist potency [3] | Ki [4] [nM] | Postjunctional agonist potency [5] | DR2 (Rattus norvegicus [6]) [mg/kg] | ED40 (Rattus norvegicus [7]) | Ki [8] [nM] | Prejunctional antagonist potency [9] | ED40 (Rattus norvegicus [10]) [µg/kg] | ED25 (Rattus norvegicus [11]) [µg/kg] | DR2 (Rattus norvegicus [12]) [mg/kg] | Ki [13] [nM] | ED40 (Rattus norvegicus [14]) | DR2 (Rattus norvegicus [15]) [mg/kg]
CN1c2cccc(Cl)c2CC1C1=NCCN1.Cl (configuration not stated) | 0.2 | Antagonist | 0.29 | 13.1 | 17 | 0.0024 | Agonist | 0.16 | 10 |  |  |  |  |  | 
CN1c2ccccc2CC1C1=NCCN1 (configuration not stated) | 0.5 |  | 0.77 | 3.86 | 3.8 |  | Agonist | 0.69 | 5.5 | 3.7 | 4.1 |  |  |  | 
c1ccc2c(c1)OCC(C1=NCCN1)O2 (configuration not stated) [IDAZOXAN] | 65.5 |  |  |  |  | 0.0202 |  |  |  |  |  | 1.43 |  |  | 
CCN1c2cccc(Cl)c2CC1C1=NCCN1 (configuration not stated) | 0.8 | Antagonist | 0.51 |  | 4.4 | 0.0015 |  | 0.42 | 8 |  |  |  | 1.9 | Agonist | 
COc1cc2nc(N3CCN(C(=O)c4ccco4)CC3)nc(N)c2cc1OC [PRAZOSIN] |  |  |  |  |  | 5.44 |  |  |  |  |  |  |  |  | 0.0094
